Reference: ChEMBL document CHEMBL5214907 (J Med Chem, 2021)
Activity calls are given as the source filed them. The calls are words filed in the database; no cut-off is given here.

Columns and labels:
[1] = biological target: Neuronal acetylcholine receptor; alpha9/alpha10 (Homo sapiens, UniProt Q9GZZ6+Q9UGM1); test: Inhibition of human alpha9alpha10 nAChR expressed in xenopus oocytes assessed as inhibition of Ach- induced response at -70 mV holding potential and measured for 1 to 5 days in presence of Ach stimulation by voltage-clamp based electrophysiological method; format: cell-based, Oocyte
Summary of the method: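 Two-electrode voltage clamp on Xenopus oocytes expressing human α9α10, recorded 1–5 d after injection. Held at −70 mV at room temperature in Ca²⁺-containing ND-96. A 1 s pulse of 100 µM ACh was given every 60 s and peptide was flowed on. IC50 with 95% CI from 3–5 separate oocytes.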

[2] = biological target: Nicotinic acetylcholine receptor alpha9/alpha10 (Rattus norvegicus, UniProt P43144+Q9JLB5); format: cell-based, Oocyte
[3] = biological target: Neuronal acetylcholine receptor; alpha3/beta2 (Rattus norvegicus, UniProt P04757+P12390); test: Inhibition of rat alpha3beta2 nAChR expressed in xenopus oocytes assessed as inhibition of Ach- induced response at -70 mV holding potential and measured for 1 to 5 days in presence of Ach stimulation by voltage-clamp based electrophysiological method; format: cell-based, Oocyte
Summary of the method: (§1)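 Xenopus oocytes expressing cloned rat or human nAChR subtypes, recorded 1–5 d after injection. Held at −70 mV at room temperature and pulsed with ACh for 1 s every 60 s while peptide was flowed on. Where noted, Ba²⁺ replaced Ca²⁺ to limit current run-up after block. Values from 3–5 separate oocytes.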

[4] = Inhibition of human alpha1beta1deltaepsilon nAChR expressed in xenopus oocytes assessed as inhibition of Ach- induced response at -70 mV holding potential and measured for 1 to 5 days in presence of Ach stimulation by voltage-clamp based electrophysiological method; format: cell-based; conditions: Oocyte; summary of the method: as §1
[5] = biological target: Neuronal acetylcholine receptor; alpha2/beta2 (Homo sapiens, UniProt P17787+Q15822); test: Inhibition of human alpha2beta2 nAChR expressed in xenopus oocytes assessed as inhibition of Ach- induced response at -70 mV holding potential and measured for 1 to 5 days in presence of Ach stimulation by voltage-clamp based electrophysiological method; format: cell-based, Oocyte; summary of the method: as §1
[6] = biological target: Neuronal acetylcholine receptor; alpha2/beta2 (Rattus norvegicus, UniProt P12389+P12390); test: Inhibition of rat alpha2beta2 nAChR expressed in xenopus oocytes assessed as inhibition of Ach- induced response at -70 mV holding potential and measured for 1 to 5 days in presence of Ach stimulation by voltage-clamp based electrophysiological method; format: cell-based, Oocyte; summary of the method: as §1
[7] = biological target: Neuronal acetylcholine receptor; alpha2/beta4 (Homo sapiens, UniProt P30926+Q15822); test: Inhibition of human alpha2beta4 nAChR expressed in xenopus oocytes assessed as inhibition of Ach- induced response at -70 mV holding potential and measured for 1 to 5 days in presence of Ach stimulation by voltage-clamp based electrophysiological method; format: cell-based, Oocyte; summary of the method: as §1
[8] = biological target: Neuronal acetylcholine receptor; alpha2/beta4 (Rattus norvegicus, UniProt P12389+P12392); test: Inhibition of rat alpha2beta4 nAChR expressed in xenopus oocytes assessed as inhibition of Ach- induced response at -70 mV holding potential and measured for 1 to 5 days in presence of Ach stimulation by voltage-clamp based electrophysiological method; format: cell-based, Oocyte; summary of the method: as §1
[9] = biological target: Neuronal acetylcholine receptor; alpha3/beta2 (Homo sapiens, UniProt P17787+P32297); test: Inhibition of human alpha3beta2 nAChR expressed in xenopus oocytes assessed as inhibition of Ach- induced response at -70 mV holding potential and measured for 1 to 5 days in presence of Ach stimulation by voltage-clamp based electrophysiological method; format: cell-based, Oocyte; summary of the method: as §1
[10] = biological target: Neuronal acetylcholine receptor; alpha3/beta4 (Homo sapiens, UniProt P30926+P32297); test: Inhibition of human alpha3beta4 nAChR expressed in xenopus oocytes assessed as inhibition of Ach- induced response at -70 mV holding potential and measured for 1 to 5 days in presence of Ach stimulation by voltage-clamp based electrophysiological method; format: cell-based, Oocyte; summary of the method: as §1
[11] = biological target: Neuronal acetylcholine receptor; alpha3/beta4 (Rattus norvegicus, UniProt P04757+P12392); test: Inhibition of rat alpha3beta4 nAChR expressed in xenopus oocytes assessed as inhibition of Ach- induced response at -70 mV holding potential and measured for 1 to 5 days in presence of Ach stimulation by voltage-clamp based electrophysiological method; format: cell-based, Oocyte; summary of the method: as §1
[12] = biological target: Neuronal acetylcholine receptor; alpha4/beta2 (Homo sapiens, UniProt P17787+P43681); test: Inhibition of human alpha4beta2 nAChR expressed in xenopus oocytes assessed as inhibition of Ach- induced response at -70 mV holding potential and measured for 1 to 5 days in presence of Ach stimulation by voltage-clamp based electrophysiological method; format: cell-based, Oocyte; summary of the method: as §1
[13] = biological target: Neuronal acetylcholine receptor; alpha4/beta2 (Rattus norvegicus, UniProt P09483+P12390); test: Inhibition of rat alpha4beta2 nAChR expressed in xenopus oocytes assessed as inhibition of Ach- induced response at -70 mV holding potential and measured for 1 to 5 days in presence of Ach stimulation by voltage-clamp based electrophysiological method; format: cell-based, Oocyte; summary of the method: as §1
[14] = biological target: Neuronal acetylcholine receptor; alpha4/beta4 (Homo sapiens, UniProt P30926+P43681); test: Inhibition of human alpha4beta4 nAChR expressed in xenopus oocytes assessed as inhibition of Ach- induced response at -70 mV holding potential and measured for 1 to 5 days in presence of Ach stimulation by voltage-clamp based electrophysiological method; format: cell-based, Oocyte; summary of the method: as §1
[15] = biological target: Neuronal acetylcholine receptor; alpha4/beta4 (Rattus norvegicus, UniProt P09483+P12392); test: Inhibition of rat alpha4beta4 nAChR expressed in xenopus oocytes assessed as inhibition of Ach- induced response at -70 mV holding potential and measured for 1 to 5 days in presence of Ach stimulation by voltage-clamp based electrophysiological method; format: cell-based, Oocyte; summary of the method: as §1
[16] = biological target: Nicotinic acetylcholine receptor alpha6/alpha3/beta4 (Homo sapiens, UniProt P30926+P32297+Q15825); test: Inhibition of human alpha6/alpha3beta4 nAChR expressed in xenopus oocytes assessed as inhibition of Ach- induced response at -70 mV holding potential and measured for 1 to 5 days in presence of Ach stimulation by voltage-clamp based electrophysiological method; format: cell-based, Oocyte; summary of the method: as §1
[17] = biological target: Nicotinic acetylcholine receptor alpha6/alpha3/beta4 (Rattus norvegicus, UniProt P04757+P12392+P43143); test: Inhibition of rat alpha6/alpha3beta4 nAChR expressed in xenopus oocytes assessed as inhibition of Ach- induced response at -70 mV holding potential and measured for 1 to 5 days in presence of Ach stimulation by voltage-clamp based electrophysiological method; format: cell-based, Oocyte; summary of the method: as §1
[18] = Inhibition of human alpha6/alpha3beta2beta3 nAChR expressed in xenopus oocytes assessed as inhibition of Ach- induced response at -70 mV holding potential and measured for 1 to 5 days in presence of Ach stimulation by voltage-clamp based electrophysiological method; format: cell-based; conditions: Oocyte; summary of the method: as §1
[19] = biological target: Nicotinic acetylcholine receptor alpha6/alpha3/beta2/beta3 (Rattus norvegicus, UniProt P04757+P12390+P12391+P43143); test: Inhibition of rat alpha6/alpha3beta2beta3 nAChR expressed in xenopus oocytes assessed as inhibition of Ach- induced response at -70 mV holding potential and measured for 1 to 5 days in presence of Ach stimulation by voltage-clamp based electrophysiological method; format: cell-based, Oocyte; summary of the method: as §1
[20] = biological target: Neuronal acetylcholine receptor subunit alpha-7 (Homo sapiens, UniProt P36544); test: Inhibition of human alpha7 nAChR expressed in xenopus oocytes assessed as inhibition of Ach- induced response at -70 mV holding potential and measured for 1 to 5 days in presence of Ach stimulation by voltage-clamp based electrophysiological method; format: cell-based, Oocyte; summary of the method: as §1
[21] = biological target: Neuronal acetylcholine receptor subunit alpha-7 (Rattus norvegicus, UniProt Q05941); test: Inhibition of rat alpha7 nAChR expressed in xenopus oocytes assessed as inhibition of Ach- induced response at -70 mV holding potential and measured for 1 to 5 days in presence of Ach stimulation by voltage-clamp based electrophysiological method; format: cell-based, Oocyte; summary of the method: as §1
[22] = tested on: Mus musculus; test: Analgesic activity against oxaliplatin-induced peripheral neuropathic pain mouse model assessed as reversal of oxaliplatin-induced cold allodynia by measuring withdrawal latency at 4 to 40 microg/kg, sc for 22 days (5 days per week) and measured after 24 hrs post-injection by cold-plate test chamber analysis; format: functional, organism-based; conditions: dose 4-40 µg/kg, time 22.0 day
Summary of the method: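 Mice, 8 per group. Oxaliplatin 3.5 mg/kg i.p. and peptide 4 or 40 µg/kg s.c., both in sterile 0.9% NaCl, given daily Wed–Fri and Mon–Tue through day 22; controls received saline. Cold allodynia tested on days 8, 15 and 22, 24 h after the last injection. Cold plate: 2–5 min acclimation at 23 °C, then cooled 10 °C/min until both forepaws lifted with shaking or licking. Mean ± SEM versus vehicle.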

Chain of Neuronal acetylcholine receptor; alpha9/alpha10 (Q9UGM1 whole entry): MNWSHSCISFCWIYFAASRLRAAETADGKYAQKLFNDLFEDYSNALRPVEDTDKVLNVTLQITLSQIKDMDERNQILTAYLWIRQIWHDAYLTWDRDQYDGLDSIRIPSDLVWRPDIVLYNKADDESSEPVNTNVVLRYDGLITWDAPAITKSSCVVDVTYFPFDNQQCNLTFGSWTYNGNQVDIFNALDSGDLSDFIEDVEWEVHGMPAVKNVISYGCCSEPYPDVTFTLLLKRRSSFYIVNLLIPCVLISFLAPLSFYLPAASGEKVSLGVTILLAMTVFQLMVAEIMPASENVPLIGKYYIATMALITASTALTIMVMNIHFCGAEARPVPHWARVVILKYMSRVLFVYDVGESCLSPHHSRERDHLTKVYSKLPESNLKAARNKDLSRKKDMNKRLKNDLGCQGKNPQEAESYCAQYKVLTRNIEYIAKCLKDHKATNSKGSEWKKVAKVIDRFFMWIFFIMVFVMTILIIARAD
Chain of Neuronal acetylcholine receptor; alpha9/alpha10 (Q9GZZ6 whole entry): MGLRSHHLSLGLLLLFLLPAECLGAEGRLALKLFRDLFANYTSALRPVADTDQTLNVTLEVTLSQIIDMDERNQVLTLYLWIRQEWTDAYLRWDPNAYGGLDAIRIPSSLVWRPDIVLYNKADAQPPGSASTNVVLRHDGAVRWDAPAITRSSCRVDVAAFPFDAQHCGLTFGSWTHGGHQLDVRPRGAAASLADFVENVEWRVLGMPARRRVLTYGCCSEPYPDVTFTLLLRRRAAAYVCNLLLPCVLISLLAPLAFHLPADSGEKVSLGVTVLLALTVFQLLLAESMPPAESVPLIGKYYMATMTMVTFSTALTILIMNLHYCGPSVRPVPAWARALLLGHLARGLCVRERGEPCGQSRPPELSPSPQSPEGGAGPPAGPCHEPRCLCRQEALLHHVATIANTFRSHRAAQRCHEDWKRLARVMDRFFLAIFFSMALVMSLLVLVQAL
Chain of Nicotinic acetylcholine receptor alpha9/alpha10 (P43144 whole entry): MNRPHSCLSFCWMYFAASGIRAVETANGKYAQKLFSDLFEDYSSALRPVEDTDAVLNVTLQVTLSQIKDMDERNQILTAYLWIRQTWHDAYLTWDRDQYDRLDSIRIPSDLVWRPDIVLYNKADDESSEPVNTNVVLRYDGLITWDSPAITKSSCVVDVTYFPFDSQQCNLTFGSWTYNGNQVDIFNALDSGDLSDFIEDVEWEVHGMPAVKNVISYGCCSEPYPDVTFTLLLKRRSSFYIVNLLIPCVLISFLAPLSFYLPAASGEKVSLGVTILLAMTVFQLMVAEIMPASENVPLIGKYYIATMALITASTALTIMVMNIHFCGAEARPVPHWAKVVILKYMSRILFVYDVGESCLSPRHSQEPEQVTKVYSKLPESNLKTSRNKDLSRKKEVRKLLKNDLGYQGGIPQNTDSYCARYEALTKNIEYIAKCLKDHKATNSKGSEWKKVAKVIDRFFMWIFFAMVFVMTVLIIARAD
Chain of Nicotinic acetylcholine receptor alpha9/alpha10 (Q9JLB5 whole entry): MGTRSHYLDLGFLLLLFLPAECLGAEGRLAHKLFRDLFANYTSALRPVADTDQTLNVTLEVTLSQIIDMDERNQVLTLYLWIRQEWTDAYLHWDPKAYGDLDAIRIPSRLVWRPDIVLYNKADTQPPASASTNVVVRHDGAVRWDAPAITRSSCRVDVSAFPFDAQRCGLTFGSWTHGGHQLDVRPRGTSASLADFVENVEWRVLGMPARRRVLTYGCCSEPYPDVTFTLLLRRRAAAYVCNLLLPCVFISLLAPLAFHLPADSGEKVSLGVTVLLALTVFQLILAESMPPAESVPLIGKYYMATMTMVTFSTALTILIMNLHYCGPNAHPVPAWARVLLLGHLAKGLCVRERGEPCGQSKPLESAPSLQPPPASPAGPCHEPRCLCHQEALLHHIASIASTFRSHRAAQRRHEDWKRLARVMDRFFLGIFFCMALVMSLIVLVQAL
Chain of Neuronal acetylcholine receptor subunit alpha-7 (Homo sapiens, UniProt P36544) (P36544 whole entry): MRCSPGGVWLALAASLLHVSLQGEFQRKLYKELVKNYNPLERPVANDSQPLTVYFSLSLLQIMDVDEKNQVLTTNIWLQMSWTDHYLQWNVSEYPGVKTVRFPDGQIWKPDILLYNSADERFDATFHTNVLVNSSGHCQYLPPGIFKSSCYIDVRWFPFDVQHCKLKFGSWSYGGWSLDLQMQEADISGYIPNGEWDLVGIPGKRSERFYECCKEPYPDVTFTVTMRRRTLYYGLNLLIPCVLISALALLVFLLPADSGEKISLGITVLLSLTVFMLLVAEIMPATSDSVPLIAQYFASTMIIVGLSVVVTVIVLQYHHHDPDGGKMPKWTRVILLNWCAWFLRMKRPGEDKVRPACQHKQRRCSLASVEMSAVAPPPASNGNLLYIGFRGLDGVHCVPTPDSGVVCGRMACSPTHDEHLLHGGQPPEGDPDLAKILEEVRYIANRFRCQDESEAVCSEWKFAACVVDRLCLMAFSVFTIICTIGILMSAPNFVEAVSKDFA
Chain of Neuronal acetylcholine receptor subunit alpha-7 (Rattus norvegicus, UniProt Q05941) (Q05941 whole entry): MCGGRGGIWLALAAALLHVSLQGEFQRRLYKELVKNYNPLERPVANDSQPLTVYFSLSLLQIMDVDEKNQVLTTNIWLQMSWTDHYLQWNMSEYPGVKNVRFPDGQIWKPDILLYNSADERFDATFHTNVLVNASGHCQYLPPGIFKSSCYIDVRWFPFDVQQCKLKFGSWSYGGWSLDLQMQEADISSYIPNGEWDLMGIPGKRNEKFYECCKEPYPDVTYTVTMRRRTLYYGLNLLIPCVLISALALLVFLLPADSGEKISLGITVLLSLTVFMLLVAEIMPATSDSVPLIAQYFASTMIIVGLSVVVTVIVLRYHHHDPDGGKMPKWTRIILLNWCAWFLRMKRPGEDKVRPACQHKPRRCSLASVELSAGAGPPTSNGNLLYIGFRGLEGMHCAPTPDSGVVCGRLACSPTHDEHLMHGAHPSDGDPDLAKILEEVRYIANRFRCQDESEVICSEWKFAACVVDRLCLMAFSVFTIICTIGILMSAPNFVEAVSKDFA
Chain of Neuronal acetylcholine receptor; alpha2/beta2 (Homo sapiens, UniProt P17787+Q15822) (P17787 whole entry): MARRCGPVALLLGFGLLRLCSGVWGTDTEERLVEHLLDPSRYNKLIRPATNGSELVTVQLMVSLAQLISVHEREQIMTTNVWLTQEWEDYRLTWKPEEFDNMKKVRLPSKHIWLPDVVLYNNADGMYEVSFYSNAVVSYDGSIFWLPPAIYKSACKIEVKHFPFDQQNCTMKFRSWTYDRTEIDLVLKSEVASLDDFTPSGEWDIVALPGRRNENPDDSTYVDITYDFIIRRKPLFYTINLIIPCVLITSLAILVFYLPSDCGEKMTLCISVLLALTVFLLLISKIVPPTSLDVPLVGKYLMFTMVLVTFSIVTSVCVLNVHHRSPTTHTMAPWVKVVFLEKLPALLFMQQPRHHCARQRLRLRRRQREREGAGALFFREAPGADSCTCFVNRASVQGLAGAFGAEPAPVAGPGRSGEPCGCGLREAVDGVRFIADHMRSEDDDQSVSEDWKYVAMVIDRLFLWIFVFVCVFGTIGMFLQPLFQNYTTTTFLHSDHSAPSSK
Chain of Neuronal acetylcholine receptor; alpha2/beta2 (Homo sapiens, UniProt P17787+Q15822) (Q15822 whole entry): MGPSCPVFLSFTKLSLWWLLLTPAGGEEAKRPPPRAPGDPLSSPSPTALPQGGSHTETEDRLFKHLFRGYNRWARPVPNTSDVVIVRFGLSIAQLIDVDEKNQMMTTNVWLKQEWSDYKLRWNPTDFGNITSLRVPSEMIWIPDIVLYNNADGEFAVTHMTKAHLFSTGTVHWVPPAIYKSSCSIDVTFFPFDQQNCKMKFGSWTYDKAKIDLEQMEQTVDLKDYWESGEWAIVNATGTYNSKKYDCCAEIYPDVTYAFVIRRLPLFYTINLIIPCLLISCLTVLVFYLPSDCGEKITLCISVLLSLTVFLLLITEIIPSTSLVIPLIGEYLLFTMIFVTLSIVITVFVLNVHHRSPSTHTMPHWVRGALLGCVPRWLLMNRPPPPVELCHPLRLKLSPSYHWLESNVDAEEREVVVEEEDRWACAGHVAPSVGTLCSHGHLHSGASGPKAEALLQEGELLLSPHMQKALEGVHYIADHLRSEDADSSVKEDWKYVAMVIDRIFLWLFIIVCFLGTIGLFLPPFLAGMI
Chain of Neuronal acetylcholine receptor; alpha4/beta2 (Homo sapiens, UniProt P17787+P43681) (P17787 whole entry): as the sequence (P17787 whole entry) above
Chain of Neuronal acetylcholine receptor; alpha4/beta2 (Homo sapiens, UniProt P17787+P43681) (P43681 whole entry): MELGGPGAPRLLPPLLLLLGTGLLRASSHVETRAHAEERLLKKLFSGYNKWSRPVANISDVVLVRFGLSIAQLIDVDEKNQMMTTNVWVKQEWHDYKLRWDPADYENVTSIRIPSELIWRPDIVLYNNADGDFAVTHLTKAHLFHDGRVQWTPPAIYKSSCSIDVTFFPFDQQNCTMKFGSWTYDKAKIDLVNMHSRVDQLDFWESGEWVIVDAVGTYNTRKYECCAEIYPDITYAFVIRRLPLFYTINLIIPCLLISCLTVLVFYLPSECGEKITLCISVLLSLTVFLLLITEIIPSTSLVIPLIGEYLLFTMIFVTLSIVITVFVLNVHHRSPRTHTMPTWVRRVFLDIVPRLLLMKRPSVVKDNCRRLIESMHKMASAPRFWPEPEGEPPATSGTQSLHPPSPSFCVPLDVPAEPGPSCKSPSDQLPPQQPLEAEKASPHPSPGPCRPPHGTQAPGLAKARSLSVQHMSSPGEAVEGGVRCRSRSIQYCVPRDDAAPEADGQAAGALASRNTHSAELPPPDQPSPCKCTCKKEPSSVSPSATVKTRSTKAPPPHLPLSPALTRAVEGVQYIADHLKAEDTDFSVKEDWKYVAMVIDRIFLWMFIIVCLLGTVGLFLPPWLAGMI

SMILES: C[C@@H](O)[C@@H]1NC(=O)[C@@H]2CSSC[C@@H](C(=O)N[C@@H](Cc3ccc(O)cc3)C(=O)O)NC(=O)[C@H](CCC(N)=O)NC(=O)[C@H](Cc3ccc(O)c(I)c3)NC(=O)[C@H](CCCNC(=N)N)NC(=O)[C@H](CSSC[C@@H](NC(=O)CN)C(=O)N2)NC(=O)[C@H](CCCNC(N)=O)NC(=O)[C@@H]2CCCN2C(=O)[C@H](CC(=O)O)NC1=O
- IC50 [1]: 1.4 nM

SMILES: N=C(N)NCCC[C@H](NC(=O)[C@@H]1CSSC[C@@H]2NC(=O)[C@@H](NC(=O)CN)CSSC[C@H](NC(=O)[C@H](CCCNC(=N)N)NC(=O)[C@@H]3CCCN3C(=O)[C@H](CC(=O)O)NC(=O)[C@H](CO)NC2=O)C(=O)N[C@@H](CCCNC(N)=O)C(=O)N[C@@H](Cc2ccc(O)cc2)C(=O)N[C@@H](CCCNC(=N)N)C(=O)N1)C(=O)O
- IC50 [2]: 0.00149 µM

SMILES: C[C@@H](O)[C@@H]1NC(=O)[C@@H]2CSSC[C@@H](C(=O)N[C@@H](Cc3ccc(O)cc3)C(=O)O)NC(=O)[C@H](CCC(N)=O)NC(=O)[C@H](Cc3ccc(O)c(I)c3)NC(=O)[C@H](CCCNC(N)=O)NC(=O)[C@@H](NC(=O)[C@H](CCCNC(=N)N)NC(=O)[C@@H]3CCCN3C(=O)[C@H](CC(=O)O)NC1=O)C(C)(C)SSC[C@@H](NC(=O)CN)C(=O)N2
- IC50 [1]: > 1000 nM

SMILES: C[C@@H](O)[C@@H]1NC(=O)[C@H]2NC(=O)[C@H](NC(=O)CN)CSSC[C@H](NC(=O)[C@H](CCCNC(=N)N)NC(=O)[C@@H]3CCCN3C(=O)[C@H](CC(=O)O)NC1=O)C(=O)N[C@@H](CCCNC(=N)N)C(=O)N[C@@H](Cc1ccc(O)c(I)c1)C(=O)N[C@@H](CCCN)C(=O)N[C@H](C(=O)N[C@H](CC(=O)N[C@@H](CCCN)C(=O)O)Cc1ccc(O)cc1)CSSC2(C)C
- IC50 [1]: 0.34 nM

SMILES: C[C@@H](O)[C@@H]1NC(=O)[C@H]2NC(=O)[C@H](NC(=O)CN)CSSC[C@H](NC(=O)[C@H](CCCNC(=N)N)NC(=O)[C@@H]3CCCN3C(=O)[C@H](CC(=O)O)NC1=O)C(=O)N[C@@H](CCCNC(=N)N)C(=O)N[C@@H](Cc1ccc(O)c(I)c1)C(=O)N[C@@H](CCCN)C(=O)N[C@H](C(=O)N[C@H](CC(=O)N[C@@H](CCCNC(=N)N)C(=O)O)Cc1ccc(O)cc1)CSSC2(C)C
- IC50 [3]: > 10 µM
- IC50 [4]: > 10 µM
- IC50 [5]: > 10 µM
- IC50 [2]: 0.00039 µM
- IC50 [1]: 0.05 nM
- IC50 [6]: > 10 µM
- IC50 [7]: > 10 µM
- IC50 [8]: > 10 µM
- IC50 [9]: > 10 µM
- IC50 [10]: > 10 µM
- IC50 [11]: > 10 µM
- IC50 [12]: > 10 µM
- IC50 [13]: > 10 µM
- IC50 [14]: > 10 µM
- IC50 [15]: > 10 µM
- IC50 [16]: > 10 µM
- IC50 [17]: > 10 µM
- IC50 [18]: > 10 µM
- IC50 [19]: > 10 µM
- IC50 [20]: 0.115 µM
- IC50 [21]: > 0.333 µM
- Activity [22]: Active
